The source made the active and inactive calls. No cut-off for these calls is given here.
Tests used:
[1] = Plasma concentration in spontaneously hypertensive rat model at 10 mg/kg measured after 4 hrs; type: ADME, organism-based; parameters: dose 10 mg/kg
Outline: (§1)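 Rats received 10 mg/kg and were sacrificed at peak (about 4 h) or trough (about 24 h) post dose. Total and free drug were measured in plasma, isolated brain and CSF, and the brain/plasma ratio was derived from these.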

[2] = Total drug level in spontaneously hypertensive rat brain at 10 mg/kg measured after 4 hrs; type: ADME, organism-based; parameters: dose 10 mg/kg; conditions: read-out: Drug uptake; outline: as §1
[3] = target: 11-beta-hydroxysteroid dehydrogenase 1 (Rattus norvegicus, UniProt P16232); assay: Inhibition of rat 11beta-HSD1
Brain [4] = assay: Free drug level in spontaneously hypertensive rat brain at 10 mg/kg measured after 24 hrs; type: ADME, organism-based; parameters: dose 10 mg/kg; conditions: in vivo; outline: as §1
Plasma [5] = assay: Free plasma concentration in spontaneously hypertensive rat at 10 mg/kg measured after 24 hrs; type: ADME, organism-based; parameters: dose 10 mg/kg; conditions: in vivo; outline: as §1
Rattus norvegicus [6] = assay: Antihypertensive activity in spontaneously hypertensive rat model assessed as reduction in systolic BP at 10 mg/kg for 7 days; type: functional
Outline: (§2)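 Spontaneously hypertensive rats implanted with telemetry abdominal aorta catheters and dosed daily at 10 mg/kg over 7 days. Heart rate and systolic and diastolic BP were recorded, with change from baseline compared against vehicle-treated animals.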

Rattus norvegicus [7] = assay: Antihypertensive activity in spontaneously hypertensive rat model assessed as reduction in diastolic BP at 10 mg/kg for 7 days; type: functional, organism-based; parameters: dose 10 mg/kg; outline: as §2
Plasma [8] = assay: Free plasma concentration in spontaneously hypertensive rat at 10 mg/kg measured after 4 hrs; type: ADME, organism-based; parameters: dose 10 mg/kg; conditions: in vivo; outline: as §1
[9] = Plasma concentration in spontaneously hypertensive rat model at 10 mg/kg measured after 24 hrs; type: ADME, organism-based; parameters: dose 10 mg/kg; outline: as §1
[10] = Ratio of drug level in brain to plasma of spontaneously hypertensive rat at 10 mg/kg; type: ADME, organism-based; parameters: dose 10 mg/kg; conditions: read-out: BPR; outline: as §1
[11] = Drug level in spontaneously hypertensive rat CSF at 10 mg/kg measured after 24 hrs; type: ADME, organism-based, Cerebrospinal fluid; parameters: dose 10 mg/kg; conditions: read-out: Drug uptake; outline: as §1
Rattus norvegicus [12] = assay: Antihypertensive activity in spontaneously hypertensive rat model assessed as reduction in heart rate at 10 mg/kg for 7 days; type: functional, organism-based; parameters: dose 10 mg/kg; outline: as §2
[13] = Drug level in spontaneously hypertensive rat CSF at 10 mg/kg measured after 4 hrs; type: ADME, organism-based, Cerebrospinal fluid; parameters: dose 10 mg/kg; conditions: read-out: Drug uptake; outline: as §1
Brain [14] = assay: Free drug level in spontaneously hypertensive rat brain at 10 mg/kg measured after 4 hrs; type: ADME, organism-based; parameters: dose 10 mg/kg; conditions: in vivo; outline: as §1
[15] = Total drug level in spontaneously hypertensive rat brain at 10 mg/kg measured after 24 hrs; type: ADME, organism-based; parameters: dose 10 mg/kg; conditions: read-out: Drug uptake; outline: as §1
[16] = target: 11-beta-HSD1 (Rattus norvegicus); assay: Binding affinity to rat liver microsomal 11beta-HSD1 by radiometric competition assay
[17] = target: 11-beta-HSD2 (Homo sapiens); assay: Inhibition of human microsomal 11beta-HSD2 assessed as inhibition of […] by cell-based assay
Mus musculus [18] = assay: Antihypertensive activity in telemeterized wild type mouse assessed as reduction in systolic BP at 30 mg/kg/day for 11 days; type: functional
Outline: (§3)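 Telemeterized 11β-HSD1 knockout mice and wild-type controls (not littermates) were dosed at 30 mg/kg/day. Systolic BP change was compared with vehicle-treated mice of each genotype, and plasma exposure was also measured.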

Mus musculus [19] = assay: Antihypertensive activity in telemeterized 11beta-HSD1 KO mouse assessed as reduction in systolic BP at 30 mg/kg/day for 11 days; type: functional; outline: as §3
Homo sapiens [20] = species: Homo sapiens; assay: Antihypertensive activity in hypertensive patients assessed as placebo-corrected systolic BP at 6 mg/day
Homo sapiens [21] = species: Homo sapiens; assay: Antihypertensive activity in hypertensive patients assessed as placebo-corrected diastolic BP at 6 mg/day
Homo sapiens [22] = species: Homo sapiens; assay: Antihypertensive activity in hypertensive patients assessed as placebo-corrected systolic BP at 7 mg/day
Homo sapiens [23] = species: Homo sapiens; assay: Antihypertensive activity in hypertensive patients assessed as placebo-corrected diastolic BP at 7 mg/day

Sequence of 11-beta-hydroxysteroid dehydrogenase 1 (P16232 whole entry): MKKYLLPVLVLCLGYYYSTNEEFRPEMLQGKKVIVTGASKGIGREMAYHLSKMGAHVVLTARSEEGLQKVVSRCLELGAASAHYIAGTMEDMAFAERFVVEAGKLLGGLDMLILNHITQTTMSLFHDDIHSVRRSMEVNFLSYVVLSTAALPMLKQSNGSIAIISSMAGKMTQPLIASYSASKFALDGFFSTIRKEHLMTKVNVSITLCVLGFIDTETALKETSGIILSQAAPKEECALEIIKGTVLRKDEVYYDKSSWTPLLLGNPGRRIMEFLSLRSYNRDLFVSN

Row | Compound | concentration at 4 h [1] | concentration at 4 h [2] | IC50 [3] | Ki [3] | Drug uptake(free) (Brain [4]) | Cp(f) (Plasma [5]) | Activity (Rattus norvegicus [6]) | Activity (Rattus norvegicus [7]) | Cp(f) (Plasma [8]) | concentration at 24 h [9] | Kp [10] | concentration at 24 h [11] | Activity (Rattus norvegicus [12]) | concentration at 4 h [13] | Drug uptake(free) (Brain [14]) | concentration at 24 h [15] | further results
1 | CCS(=O)(=O)CC12CCC(c3nnc(-c4ccccc4C(F)(F)F)n3C)(CC1)CC2 | 27.7 µM | 3.1 µM | 9.1 nM | 13.1 nM | 0.2 µM | 2.1 µM | 3 mmHg | Active | 8 µM | 10.2 µM | < 1 | 0.7 µM | Active | 2.1 µM | 1.3 µM | 0.8 µM | 
2 | CCS(=O)(=O)CCC12CCC(c3nnc(-c4ccccc4C(F)(F)F)n3C)(CC1)CC2 | 24.2 µM | 5 µM | 6 nM | 3.9 nM | 0.2 µM | 1.9 µM | 3 mmHg | Active | 9.5 µM | 6 µM | < 1 | 0.7 µM | Active | 5.1 µM | 0.5 µM | 0.7 µM | 
3 | [3H]c1cc(-c2nnc(C34CCC(c5noc(C(C)(F)F)n5)(CC3)CC4)n2C)c(C(F)(F)F)cc1[3H] |  |  |  |  |  |  |  |  |  |  |  |  |  |  |  |  | Kd [16]: 11 nM
4 | Cn1c(-c2ccccc2C(F)(F)F)nnc1C12CCC(c3nc(-c4ccc(F)cc4)no3)(CC1)CC2 | 13.9 µM | 44.4 µM |  |  | 0.06 µM | 0.05 µM | >15 mmHg | Active | 0.07 µM | 12.1 µM | > 1 | 0.2 µM | Active | 0.2 µM | 0.08 µM | 39.1 µM | 
5 | Cn1c(-c2ccccc2C(F)(F)F)nnc1C12CCC(c3noc(C(C)(F)F)n3)(CC1)CC2 | 25 µM | 60.5 µM | 4.5 nM | 7 nM | 2.4 µM | 2.4 µM | >15 mmHg | Active | 2.5 µM | 25.4 µM | > 1 | 3.4 µM | Active | 4.4 µM | 3 µM | 55.4 µM | IC50 [17]: 3100 nM; Activity (Mus musculus [18]): -8 mmHg; Activity (Mus musculus [19]): -5.8 mmHg; Bmax ([16]; tested as the 3H-labelled form): 55500 fmol/mg
6 | F[C@H]1C[C@](c2ccc(Cl)cc2)(c2nnc(C3CC3)n2C2CC2)C1 |  |  |  |  |  |  |  |  |  |  |  |  |  |  |  |  | Activity (Homo sapiens [20]): -7.9 mmHg; Activity (Homo sapiens [21]): -5.4 mmHg
7 | CCS(=O)(=O)CCCC12CCC(c3nnc(-c4ccccc4C(F)(F)F)n3C)(CC1)CC2 [MK-0736] |  |  |  |  |  |  |  |  |  |  |  |  |  |  |  |  | Activity (Homo sapiens [22]): -7.7 mmHg; Activity (Homo sapiens [23]): -4.4 mmHg
